# From PubChem
# Rtt109 Vps75 = C. albicans Rtt109 histone acetyltransferase inhibition; inhibition, % at 34.9 µM; hit rate 0.16% among 330,000; Q5AAJ8; purified Rtt109/Vps75, ThioGlo CoA-SH fluorescence, 4 h;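 active = inhibition of at least 50% in every replicate; inconclusive = best replicate reaches 50% inhibition but some replicates fall short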
# HDAC3 inh = inhibitors of human histone deacetylase 3; hit rate 0.15% among 320,000; recombinant HDAC3, fluorogenic peptide/trypsin coupled, fluorescence; O15379; inhibition, % at 8.3 µM; in the data active = inhibition above about 26%, passing the limit was not always enough; inconclusive = no clear call, values can overlap the other calls
# M18AAP inhibitor = PfM18AAP enzyme inhibition; recombinant PfM18AAP, H-Glu-NHMec fluorogenic cleavage; inhibition, % at 7.35 µM; hit rate 1.2% among 290,000;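 active = inhibition above the campaign mean inhibition over all tested compounds plus 3 SD, cut at about 28% in these data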;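 also: 0% = plate median of test compound wells and 100% = 2 mM ZnCl2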
# UCH37 DUB inh = blocks the human deubiquitinase UCH37; inhibition, % (no concentration beside the values); purified proteasome/UCH37, Ub-AMC cleavage fluorescence; hit rate 0.33% among 330,000; Q9Y5K5;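 active = mean inhibition over replicate wells above about 20%, limit read from the data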;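 also: 0% = compound-free wells with enzyme and 100% = wells lacking proteasome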
#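 Material: human UCH37 enzyme supplied as purified proteasome complex. Measure: % inhibition of Ub-AMC cleavage fluorescence. Medium: pH 7.4 Tris-HCl (50 mM) with ovalbumin, ATP-MgCl2, DTT. Times: 30 min preincubation with enzyme, 25 min cleavage at room temperature. Detection: AMC fluorescence intensity at 355/460 nm.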
# FAS TE block = FAS thioesterase (human) inhibition. P49327. hit rate 0.67% among 360,000. inhibition, % at 15 µM. recombinant FAS-TE, OMFH fluorogenic substrate, fluorescence endpoint. AID 602261;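 active = compounds whose normalised, plate-corrected inhibition of enzyme fluorescence in the single-dose primary screen is 50% or more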;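 also: 0% = DMSO with enzyme and 100% = substrate without enzyme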
# ALR inh = human ALR oxidase inhibition via reduced H2O2. AID 485317. inhibition, % (concentration not given with the values). hit rate 3.8% among 290,000. P55789. purified ALR, DTT oxidation, H2O2 HRP-luminol luminescence;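 active = mean replicate inhibition above about 79%, with every replicate also reaching it, limit read from the data; inconclusive = only one of the two criteria met; inactive = mean below limit and not every replicate reaching it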
# The depositor's hits bear a star; ? = inconclusive; / = not tested or not shown. An excerpt weighted towards active compounds, which were near 4.6% of everything screened.
SMILES,Rtt109 Vps75,HDAC3 inh,M18AAP inhibitor,UCH37 DUB inh,FAS TE block,ALR inh
CNC(=O)c1cc(C(=O)c2c(Cl)cccc2Cl)c[nH]1,5.5,?,-9.6,4.5,-7.4,0.8
Cc1ccc(C(=O)/C=C\C(=O)c2ccc(C)cc2)cc1,-2.0,-5.9,-10.0,3.3,-6.7,97.9*
O=C(NN=Cc1cnc(N2CCOCC2)s1)c1ccccc1,/,/,/,6.2,/,/
Cc1[nH]c2ccccc2c1C(c1ccccn1)N1CCCC1 (centres undefined),15.7,/,3.0,3.0,-5.2,/
CC(=O)Nc1ccc(N2C(=O)CSC2c2ccc(F)cc2)cc1 (centres undefined),5.6,2.4,1.8,5.1,-13.8,99.0*
O=C1CSC(=S)N1N=Cc1ccc2c(c1)OCCO2,/,/,/,10.3,/,/
CCn1c(-c2cc(-c3cccc(OC)c3)nc3ccccc23)n[nH]c1=S,8.6,1.0,13.4,2.8,0.9,63.2
CN(C)C=NNC(=O)c1ccccc1Cl,/,/,/,7.4,/,/
CN(N=Cc1ccc(Br)o1)C1=NS(=O)(=O)c2ccccc21,/,/,/,-70.0,/,/
C(=NN(c1ccccc1)c1ccccc1)c1ccccn1,/,/,/,1.8,/,/
CCOC(=O)c1c(CSc2ccsc2)n(C)c2cc(Br)c(O)c(CN(C)C)c12,12.2,2.9,18.1,8.1,-6.7,97.4*
Cc1ccc(-c2nn(-c3ccccc3)cc2C=NO)cc1,/,/,/,3.0,/,/
N#CCC(=O)Nc1nc(-c2ccc3c(c2)OCCO3)cs1,/,8.0,5.4,4.9,-3.7,99.5*
Cc1ccccc1-n1c(SCC(O)=C(C#N)c2nc3ccccc3[nH]2)nnc1-c1ccncc1,/,/,/,-7.9,/,/
O=C(Nc1nc(-c2ccccc2)cs1)Nc1ccc(F)cc1F,-20.3,-2.1,-13.9,3.3,9.1,0.8
CCCCS(=O)(=O)N1C2=NC(C(=O)OC)=C(C(=O)OC)[C@@H]3N(C)c4ccc(OC)cc4[C@]23C[C@H]1C(=O)OC,0.2,-2.7,/,0.4,4.0,-10.9
O=C(CC(=O)NC1CCCCC1)NN=Cc1ccc(Cl)cc1,/,/,/,27.0*,/,/
O=C(CCC(=O)N1CCOc2ccccc21)N1CCOCC1,2.8,-2.6,0.6,6.1,-9.3,-9.9
Oc1ccc(/C(Cc2ccc3ccccc3n2)=N\Nc2ccccc2)c(O)c1,11.6,10.8,1.7,/,11.6,98.5*
O=C(NNc1ccc([N+](=O)[O-])cc1[N+](=O)[O-])c1ccco1,7.1,-2.0,15.2,18.5,14.6,98.4*
C=C(C)CSc1nc2sc3c(c2c(=O)n1-c1ccc(OC)cc1)CCN(C)C3,/,2.9,2.4,-0.2,/,0.8
CCC(C(=O)Oc1c(C(C)C)cccc1C(C)C)c1ccccc1 (centres undefined),0.4,0.0,/,32.6*,19.3,-12.5
Cc1ccc(C=NNC(=S)Nc2cccc(S(=O)(=O)N(C)C)c2)o1,/,/,/,7.4,/,/
CSc1nc(O)c(C(c2ccc(O)cc2)c2c(O)nc(SC)[nH]c2=O)c(=O)[nH]1,6.5,3.3,-9.2,2.1,-6.0,84.3*
COc1ccc(C(=O)OCC(=O)c2c(N)n(C)c(=O)n(C)c2=O)cc1OC,0.5,0.7,-4.8,-0.2,-5.3,-16.7
SMILES,Rtt109 Vps75,HDAC3 inh,M18AAP inhibitor,UCH37 DUB inh,FAS TE block,ALR inh
COc1cc(/C=N/NC(=O)c2cc(-c3ccc4c(c3)OCO4)n[nH]2)ccc1O,18.9,14.3,4.7,/,-6.1,90.9*
CCOC(=O)N1CCC(=NNc2nc3ccccc3s2)CC1,7.1,-7.8,29.4*,0.4,-1.5,-0.9
CN(CC(=O)Nc1cccc(S(=O)(=O)NC2=NCCCCC2)c1)Cc1ccc(C(C)(C)C)cc1,16.6,0.4,4.6,0.5,66.0*,-13.9
COc1ccc(Nc2nc(Cl)nc(Nc3ccc(OC)cc3)n2)cc1,-7.0,-8.2,-10.0,3.9,2.9,-1.5
Cc1oc(-c2ccccc2)nc1CS(=O)CC(=O)N1CCc2ccccc2C1 (centres undefined),-2.7,3.3,0.7,6.4,-2.8,98.7*
COCC(C)NC(=O)CCS(=O)(=O)c1nc(-c2ccc(OC)cc2)cc(C(F)(F)F)n1 (centres undefined),6.3,7.1,-8.2,-4.6,8.2,97.5*
CCOC(=O)c1c(C)n(-c2ccc(C)cc2)c2ccc(OCC(O)CNCC3CCCO3)cc12 (centres undefined),64.3*,11.8,-2.8,7.3,3.6,-6.2
CSc1nc(-c2ccco2)nn1C(=O)c1ccco1,7.6,71.7*,17.8,-1.4,13.6,29.1
Cc1ccc(NC2CCCN(C(=O)CCN3CCCCO3)C2)cc1C (centres undefined),-2.8,-0.8,8.4,5.5,-5.0,98.3*
O=C(O)c1cccc(NS(=O)(=O)c2ccc3nnn(O)c3c2)c1,-14.3,-1.0,-0.5,4.4,-5.4,-1.1
COC(=O)Nc1ccc(S(=O)(=O)Nc2ccc(C(=O)O)cc2)cc1,-6.0,0.3,-4.3,1.8,-5.1,/
Cc1noc(NS(=O)(=O)c2ccc(NC(=O)c3cc4ccccc4o3)cc2)c1C,-24.0,6.6,/,3.6,-3.8,/
CCCn1nnnc1NCc1ccc(N(CC)CC)cc1,-1.8,-9.3,6.9,4.5,0.5,98.4*
COc1ccc(CCC(=O)N(C)CC(=O)Nc2ccc(N3CCOCC3)cc2)cc1,-0.1,-5.1,7.9,3.4,-5.0,93.6*
CCOc1cc(/C=C2\C(=O)NN(c3ccccc3)C2=O)cc([N+](=O)[O-])c1O,-5.0,9.1,10.1,17.0,-5.4,95.4*
O=C(O)[C@]1(S(=O)(=O)c2ccccc2)C[C@@H]2ON=C(c3cccc(Br)c3)[C@@H]2C1,-12.0,3.0,8.3,1.6,-10.4,0.3
Cn1c(N)c(C(=O)Nc2ccccc2F)sc1=S,-2.7,3.5,9.3,11.5,-4.0,99.2*
COc1ccc(N2CCN(C(=O)c3cccc(NC4=NC5CS(=O)(=O)CC5S4)c3)CC2)cc1 (centres undefined),9.1,-15.8,9.1,-0.6,-3.6,93.3*
O=C1N=c2ccccc2=C1c1sc(=O)[nH]c1O,/,-1.4,8.8,9.5,-7.3,-6.2
COc1cccc(C=c2sc3nc(-c4cccs4)nn3c2=O)c1OC,/,/,/,-2.0,/,/
COc1cccc(-c2nc(CS(=O)CC(=O)NCc3ccccc3)c(C)o2)c1 (centres undefined),-3.5,-2.6,-1.2,4.9,-1.8,99.6*
Nc1ccc(C(=O)NN=Cc2cccc(Oc3ccccc3)c2)cc1,/,/,/,-2.4,/,/
CCCCn1nnnc1SCC(=O)Nc1ccc(F)cc1,5.5,-7.0,-10.8,2.1,-8.0,0.6
COc1cc(CN2CCSCC2)c([N+](=O)[O-])cc1OC,5.7,-0.7,25.7,3.8,-6.0,/
Cc1cc(O)c(C=NOCc2ccc(Cl)cc2Cl)c(=O)o1,/,/,/,2.1,/,/
CC(=O)N1CCC(=NNC(=O)c2cccs2)CC1,7.8,-1.9,-5.9,/,-5.9,76.9*
CN(C)c1ccc(CNS(=O)(=O)c2ccc3c(c2)NC(=O)CS3)cc1,5.5,-0.3,1.2,1.9,0.2,99.0*
C[n+]1cccc(C=NNc2nc(Cl)c(C#N)c(Cl)c2Cl)c1,/,/,/,15.3,/,/
CCN(CC)CCCNC(=O)CSc1c2c(nc3cc(Cl)ccc13)CCCC2,-145.4,9.3,-3.1,0.6,-1.0,3.3
